From PubChem BioAssay
Calls of active or inactive are those of the source.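 How the source made its calls, unless noted: active means viability at or under a set limit in both replicates, limit being median viability minus 3 SD (cut at about 48% in these data, passing the limit was not always enough); inconclusive means at or under the limit in just one replicate; inactive means at or above the limit in both replicates.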

Legend:
[1] = reduced viability of SK-BR-3 breast cancer cells – cell-based, 24 h, human, pilot screen (AID 572;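 active means viability at or below 10% of carrier control in both of two separate runs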;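 further: compound exposure lasted between 18 and 24 h rather than exactly 24 h; 100% = carrier-treated control wells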); conditions: SK-BR-3 viability, CellTiter-Glo luminescence, at 10 µM, stronger effect = lower value
[2] = HUVEC growth inhibition – cell-based, human, primary screen (AID 575;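 active means viability at or below 30% in both replicate assays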;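 further: 100% = median of untreated cell wells with 0.1% DMSO on each plate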); conditions: HUVEC proliferation, CellTiter-Glo luminescence, 72 h; at 10 µM; stronger effect = lower value
Outline: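 Timing: 72 h treatment at 37 °C; material: HUVEC primary cells; technique: CellTiter-Glo luminescence measuring cellular ATP; controls: vehicle and MePR control wells; measure: percent of median DMSO-control luminescence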

[3] = H69AR cell proliferation blockers – human, duplicate replicates, primary screen (AID 580); conditions: H69AR lung tumor cells viability, ATP luminescence, 72 h; at 10 µM; stronger effect = lower value;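 further: 100% = mean luminescence of untreated wells and 0% = no signal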
[4] = MRP1 drug-resistance reversers in H69AR cells – cell-based, doxorubicin co-treatment, pilot screen (AID 601;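 active means viability loss from added drug above about 55%, and viability with drug at most 40%, in both replicates, limit read from the data, passing the limit was not always enough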); conditions: CellTiter-Glo, 72 h, at 10 µM; for differential viability (reversal): stronger effect = higher value
[5] = yeast transport mutant growth inhibition pilot in 384-well plates, post-Golgi transport modulator project (AID 636; in the data active means inhibition above about 31%); conditions: absorbance 615 nm, about 18 h, stronger effect = higher value
[6] = growth suppression of yeast trafficking mutant, preliminary HTS, modulators of trafficking downstream of Golgi apparatus project, 1536-format plate, OD 615 nm (AID 637; in the data active means inhibition above about 30%); conditions: yeast transport mutant growth, absorbance 615 nm, 18 h; stronger effect = higher value
[7] = H69AR cells + 2 uM doxorubicin, measured here: viability with 2 uM doxorubicin, stronger effect = lower value
[8] = H69AR cells, compound alone cytotoxicity

| Compound | viability [1] | viability [2] | viability [3] | differential viability (reversal) ([4]; H69AR cells + 2 uM doxorubicin) | viability [4, 7] | viability [4, 8] | inhibition [5] | inhibition [6] |
| --- | --- | --- | --- | --- | --- | --- | --- | --- |
| CCOc1nc(-c2ccncc2)nc2ccccc12 | 100% (inactive) | 93.7% (inactive) | 92.6% (inactive) | 0.47% (inactive) | 92.1% | 92.6% | -7.4% (inactive) | 9.35% (inactive) |
| O=C(Nc1ccccc1C(=O)N1CCOCC1)c1cccc(S(=O)(=O)N2CCCC2)c1 | 112% (inactive) | 92.3% (inactive) | 88.2% (inactive) | -1.19% (inactive) | 89.3% | 88.2% | -2.08% (inactive) | 0.49% (inactive) |
| NS(=O)(=O)c1ccc(CCNC(=O)CCC2COc3ccccc3O2)cc1 (configuration not stated) | 90% (inactive) | 105% (inactive) | 95.8% (inactive) | 8.33% (inactive) | 87.5% | 95.8% | -5.62% (inactive) | 0.16% (inactive) |
| O=C(Nc1ccon1)c1cccc(S(=O)(=O)N2CCCC2)c1 | 96% (inactive) | 99.5% (inactive) | 87.8% (inactive) | -10.9% (inactive) | 98.8% | 87.8% | -2.53% (inactive) | -0.55% (inactive) |
| Cc1cc(C)c2nc(C(F)(F)F)nc(NCCCN3CCCC3=O)c2c1 | 113% (inactive) | 51.4% (inactive) | 83.7% (inactive) | -9.04% (inactive) | 92.7% | 83.7% | -4.38% (inactive) | 0.65% (inactive) |
| CN(c1ccc(OCc2nnc(-c3ccccc3)o2)cc1)S(=O)(=O)c1ccccc1 | 99% (inactive) | 96.6% (inactive) | 82.9% (inactive) | 2.42% (inactive) | 80.5% | 82.9% | -7.7% (inactive) | -5.45% (inactive) |
| O=C(Nc1cccc(NC(=O)c2ccco2)c1)c1ccc2c(c1)OCO2 | 106% (inactive) | 61% (inactive) | 82.4% (inactive) | -4.39% (inactive) | 86.8% | 82.4% | -1.18% (inactive) | 21.2% (inactive) |
| CC1=C(/C=C/C(C)=C/C=C/C(C)=C/C(=O)O)C(C)(C)CCC1 | 84% (inactive) | 83.7% (inactive) | 104% (inactive) | 2% (inactive) | 102% | 104% | 0.91% (inactive) | 8.67% (inactive) |
| c1ccc(Cn2nnnc2C(c2cccs2)N2CCSCC2)cc1 (configuration not stated) | 98% (inactive) | 93.1% (inactive) | 81.6% (inactive) | -2.6% (inactive) | 84.2% | 81.6% | -3.97% (inactive) | -4.35% (inactive) |
